Here are results for 12 molecules from ChEMBL document CHEMBL1127837, “6,9-Bis[(aminoalkyl)amino]benzo[g]isoquinoline-5,10-diones. A novel class of chromophore-modified antitumor anthracene-9,10-diones: synthesis and antitumor evaluations” (J Med Chem, 1994).

One may read the T/C as the result in the treated group divided by that in the control group, in per cent. Broadly, the IC50 is the concentration needed to halve the response being measured. Low values mean greater potency, high ones weaker potency.

Structures are written as SMILES. Converted amounts (≈) assume the structure as drawn.

For one data set, the system named is P388. Put plainly: Tested for antitumor activity against P388 murine leukemia. It counts as functional, Mus musculus. The method in brief: (§1)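 P388 cells kept by serial ip passage (10^5 cells) in DBA2 male mice. CD2F1 mice inoculated iv with 10^6 cells on day 0. Drug given iv on days 1, 4 and 7. Daily observation for toxicity and survival over 60 days. Median survival time per group, expressed as %T/C = MST treated/MST control × 100.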

Data set [1] is described as follows: Resistance index is the ratio of IC50 of resistant cell line/IC50 of sensitive cell line. It counts as functional. The method in brief:
(§2)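 LoVo and doxorubicin-resistant LoVo/Dx colon cells grown in Ham's F12 with 10% fetal calf serum, glutamine, vitamins and Hepes at 37 °C. 2.5 × 10^5 cells/mL plated and preincubated 24 h, then exposed to drug for 144 h. MTT read-out at 570 nm. IC50 (µg/mL) derived; resistance index = IC50 resistant / IC50 sensitive line.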

Data set [2] is described as follows: The compound was tested for antitumor activity against P388 murine leukemia by measuring maximum tolerated dose. The class given is ADME, organism-based. Particulars: mouse, in vivo; read-out: LD10. The method in brief: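 CD2F1 mice were given 10^6 P388 cells iv, followed by iv treatment on days 1, 4 and 7 after transplantation. Mice were observed daily for toxicity and survival for 60 days. The value is the maximum tolerated dose, taken as LD10, or else the maximum dose administered.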

The next data set has as its system LoVo/DX (Homo sapiens). The data set is described as follows: Tested in vitro for cytotoxic activity against Doxorubicin resistant Human colon Adenocarcinoma cell line.
For another data set, the system named is LoVo. Put plainly: Tested in vitro for cytotoxic activity against Human colon Adenocarcinoma sensitive cell line (LoVo). It counts as functional, cell-based. The method in brief:
as §2

A further data set has as its system L1210. Put plainly: Tested in vitro for inhibitory activity against L1210 murine leukemia. It counts as functional, cell-based. The note with it: Mus musculus. The essentials: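 L1210 suspension cells grown in McCoy's 5A with 10% horse serum, 10% CO2, 37 °C. Drug dissolved in water and added to 10^5 cells/tube at final 0.01, 0.1, 1 and 10 µg/mL.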
For the next data set, the species on record is Mus musculus. The data set is described as follows: The compound was tested for antitumor activity against P388 murine leukemia. The class given is functional. The essentials: as §1

Consider `CN(C)CCNc1ccc(NCCN(C)C)c2c1C(=O)c1cc[n+]([O-])cc1C2=O`, for which, in the data set with P388, the T/C worked out at 122%. Besides, in data set [1], the Ratio is listed as 6. The MTD in data set [2] came to 40 mg/kg/day. The values for the IC50 with LoVo/DX (Homo sapiens) and in the data set on LoVo were 2.6 µg/mL (≈ 6.54 µM) and 0.44 µg/mL (≈ 1.11 µM), respectively.

Turning to `NCCCNc1ccc(NCCCN)c2c1C(=O)c1ccncc1C2=O`, the IC50 is 0.1 µg/mL (≈ 0.283 µM) in the data set on L1210, 54.5 µg/mL (≈ 154 µM) with LoVo/DX (Homo sapiens) and 2.1 µg/mL (≈ 5.94 µM) in the data set with LoVo. The molecule also yielded a T/C with P388 of 155%. The Ratio in data set [1] is given as 26. For the same molecule, in data set [2], the MTD was 40 mg/kg/day.

`COCCNCCNc1ccc(NCCNCCOC)c2c1C(=O)c1ccncc1C2=O` registered a half-maximal inhibitory concentration (IC50) in the data set with L1210 of 0.44 µg/mL (≈ 0.997 µM).

Take `NCCNc1ccc(NCCN)c2c1C(=O)c1ccncc1C2=O` [PIXANTRONE]: in data set [1], the Ratio is reported as 30. In addition, the IC50 worked out at 7.2 µg/mL (≈ 22.1 µM) in the data set on LoVo/DX (Homo sapiens) and 0.24 µg/mL (≈ 0.738 µM) in the data set with LoVo.

As to `NCCCCNc1ccc(NCCCCN)c2c1C(=O)c1ccncc1C2=O`, the IC50 was found to be 1.5 µg/mL (≈ 3.93 µM) in the data set on L1210, 0.83 µg/mL (≈ 2.18 µM) in the data set on LoVo/DX (Homo sapiens) and 2.27 µg/mL (≈ 5.95 µM) in the data set on LoVo. For the same molecule, the Ratio in data set [1] is 0.4. Besides, the MTD in data set [2] came out at 35 mg/kg/day. The molecule also displayed a T/C in the data set listed under Mus musculus of 100%.

In the data set on L1210, `CC(=O)NCCNc1ccc(NCCNC(C)=O)c2c1C(=O)c1ccncc1C2=O` yielded a 50% inhibitory concentration (IC50) of over 10 µg/mL.

Consider `O=C1c2ccncc2C(=O)c2c(NCCN3CCOCC3)ccc(NCCN3CCOCC3)c21`, for which the results for the IC50 in the data set with L1210, in the data set on LoVo/DX (Homo sapiens) and in the data set on LoVo were 1.1 µg/mL (≈ 2.36 µM), 2.3 µg/mL (≈ 4.94 µM) and 5.32 µg/mL (≈ 11.4 µM), respectively. The molecule also registered a T/C in the data set on P388 of 122%. The Ratio in data set [1] was 0.4. Besides, in data set [2], the MTD was found to be 60 mg/kg/day.

For the molecule `CCCNCCNc1ccc(NCCNCCC)c2c1C(=O)c1ccncc1C2=O`, the IC50 in the data set on L1210 was 0.04 µg/mL (≈ 0.0977 µM); in the data set on LoVo/DX (Homo sapiens), 2.8 µg/mL (≈ 6.84 µM); in the data set with LoVo it was 0.2 µg/mL (≈ 0.488 µM). Further, in data set [1], the Ratio is 14.

As for `O=C1c2ccccc2C(=O)c2c(NCCNCCO)ccc(NCCNCCO)c21` [AMETANTRONE], the IC50 was determined as 0.03 µg/mL (≈ 0.0727 µM) with L1210, 34.7 µg/mL (≈ 84.1 µM) in the data set with LoVo/DX (Homo sapiens) and 0.4 µg/mL (≈ 0.97 µM) in the data set on LoVo. The molecule also gave a T/C in the data set on P388 of 127%. For the same molecule, in data set [1], the Ratio came to 87. Also, the MTD in data set [2] was found to be 58 mg/kg/day.

Turning to `CC(C)N(CCNc1ccc(NCCN(C(C)C)C(C)C)c2c1C(=O)c1ccncc1C2=O)C(C)C`, the values for the IC50 in the data set with L1210, with LoVo/DX (Homo sapiens) and with LoVo were 1.8 µg/mL (≈ 3.65 µM), 2.8 µg/mL (≈ 5.67 µM) and 2.5 µg/mL (≈ 5.06 µM), respectively. Moreover, the Ratio in data set [1] was 1.1.

Take `O=C1c2ccncc2C(=O)c2c(NCCN3CC3)ccc(NCCN3CC3)c21`: the IC50 in the data set with L1210 was 0.002 µg/mL (≈ 0.0053 µM).

As for `CN(C)CCNc1ccc(NCCN(C)C)c2c1C(=O)c1ccncc1C2=O`, the IC50 with L1210 stood at 0.006 µg/mL (≈ 0.0157 µM); in the data set on LoVo/DX (Homo sapiens) it was 0.13 µg/mL (≈ 0.341 µM); in the data set with LoVo, 0.076 µg/mL (≈ 0.199 µM). Further, the Ratio in data set [1] stood at 1.7.
